From PubChem
STAT3 act-1 = IL-6 driven STAT3 reporter potentiators, primary screen, U3A cells, luciferase, luminescence, MLSCN library; 0.91% of 190,000 active; activation (% of control), % at 5.6 µM; IL-6 STAT3-luciferase reporter; 100% = signal with IL-6 EC80 alone;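 active = activation above the screen-wide mean of compound activation plus 3 SD, cut at about 130% in these data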;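 note: 0% = background luminescence of wells with medium and substrate only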
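Material: human STAT1-deficient U3A cells with stable STAT3-luciferase reporter / Probe or stimulus: IL-6 stimulus at 33 ng/mL final / Schedule: 1 h compound pre-exposure, 6 h IL-6 stimulation, 37 °C / Technique: luminescence / Read-out basis: percent of IL-6-only median luminescence / Control set: IL-6-only high control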
HSP90 refold inh = HSP90 inhibitors, primary screen, cell lysate, luminescence. Rabbit reticulocyte lysate, luciferase refolding luminescence, 3 h. inhibition, % at 5.6 µM. 0.91% of 290,000 active;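 active = inhibition above the screen-wide mean plus 3 SD, computed separately per campaign, cut at about 16% in these data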;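 note: 0% = DMSO wells and 100% = 60 µM geldanamycin wells; inhibitors lower the luminescence because luciferase stays unfolded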
STAT1 inh-1 = STAT1 signaling inhibitors, primary screen, cell-based, HTS, luciferase reporter; NIH 3T3 STAT1-luciferase reporter, IFN-gamma, luminescence; inhibition, % at 5.5 µM; 0.35% of 200,000 active; AID 920, 2007;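 active = inhibition above a set limit, the mean inhibition across all tested compounds plus 3 SD, cut at about 34% in these data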;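 note: 0% = IFN-gamma with DMSO and 100% = IFN-gamma with 300 µM nifuroxazide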
STAT3 blocker = IL-6 driven STAT3 reporter inhibitors, primary screen, U3A cells, luciferase, luminescence, MLSCN library | IL-6 STAT3-luciferase reporter; host cell line lacks STAT1 | inhibition, % at 5.5 µM | 0.89% of 190,000 active | AID 862, 2007;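 active = inhibition above the mean inhibition across all screened compounds plus 3 SD, cut at about 44% in these data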;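 note: 0% = DMSO only wells and 100% = 100 µM nifuroxazide control wells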
STAT3 act-2 = STAT3 reporter potentiators, retest of hits, confirmation, U3A cells, luciferase, luminescence; potentiation (% of control), % at 5.7 µM; 64% of 1,200 active; IL-6 potentiation; U3A cells lack STAT1; 100 means same as IL-6 alone; shares compounds with STAT3 act-1;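 active = percent activation of the STAT3 luciferase reporter above a set limit taken from the earlier primary screen, cut at about 130% in these data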;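 note: 0% = background signal of medium plus substrate and 100% = median of IL-6 with DMSO wells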
NFkB act 2 = NF-kB reporter activators in human cells, counter-screen for STAT3 activator project. shares compounds with STAT3 act-1. NF-kappaB reporter activation. activation (% of control), % at 5.7 µM. 11% of 1,200 active. AID 1309, 2008; in the data active = activation above about 120%;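 note: reporter induced by TNF-alpha stimulation; 100% = median of stimulated DMSO wells and 0% = no signal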
STAT1 act STAT3c = STAT1 reporter activators, IFN-gamma induced, counter-screen for STAT3 activator project, cell-based, NIH 3T3, luciferase luminescence; shares compounds with STAT3 act-1; NIH 3T3 STAT1-luciferase reporter; activation (% of control), % at 5.7 µM; 13% of 1,200 active;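 active = activation above the solvent-only control well mean plus 3 SD, set per screening run, cut at about 120% in these data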;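 note: 100% = IFN-gamma with DMSO median signal so 100% means no change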
STAT1 inh-2 = STAT1 signaling inhibitors, confirmation, cell-based, HTS, luciferase reporter; shares compounds with STAT1 inh-1; NIH 3T3 STAT1-luciferase reporter, IFN-gamma, luminescence; inhibition, % at 5.5 µM; 55% of 200 active;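 active = triplicate mean inhibition exceeding the hit cutoff computed for the primary STAT1 screen, cut at about 35% in these data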;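 note: 0% = DMSO with IFN-gamma and 100% = 300 µM nifuroxazide with IFN-gamma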
NFkB inh = NF-kB reporter inhibitors, TNF-alpha stimulated, counter-screen for STAT1 inhibitor project, cell-based, HEK293T, luciferase luminescence; shares compounds with STAT1 inh-1; TNF-alpha induced; inhibition, % at 5.7 µM; 30% of 200 active; AID 1303, 2008;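 active = inhibition above the mean of solvent-only control wells plus 3 SD of those wells, cut at about 15% in these data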;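 note: 0% = DMSO with TNF-alpha and 100% = MG-132 control with TNF-alpha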
STAT3 inh 2 = STAT3 reporter inhibition by STAT1 hits, counter-screen for STAT1 inhibitor project, U3A cells, luciferase, luminescence, triplicate; inhibition, % at 5.7 µM; shares compounds with STAT1 inh-1; IL-6 STAT3 luciferase reporter; cells lacking STAT1; 20% of 200 active; AID 1310, 2008;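 active = inhibition above the mean of solvent-only control wells plus 3 SD, set per campaign, cut at about 25% in these data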;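 note: 0% = IL-6 plus DMSO and 100% = IL-6 plus nifuroxazide control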
HSP90 inh confirm = HSP90 inhibitors, confirmation, cell lysate, luminescence; shares compounds with HSP90 refold inh; AID 1846, 2009; rabbit reticulocyte lysate, luciferase refolding luminescence, 3 h; inhibition, % at 5.9 µM; 64% of 2,300 active; in the data active = inhibition above about 18%;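 note: 0% = vehicle wells and 100% = reference inhibitor wells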
FLuc counter = firefly luciferase inhibitors, HSP90 counter-screen, confirmation, artefact control for HSP90 inhibitor project, biochemical, luminescence, triplicate. shares compounds with HSP90 refold inh. purified native firefly luciferase. inhibition, % at 5.9 µM. 48% of 2,300 active. AID 1847, 2009;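 active = inhibition above the mean inhibition of all tested sample wells plus 3 SD, cut at about 10% in these data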;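 note: 0% = DMSO with luciferase and 100% = wells lacking luciferase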
Target sequence (P08659 whole entry, looked up): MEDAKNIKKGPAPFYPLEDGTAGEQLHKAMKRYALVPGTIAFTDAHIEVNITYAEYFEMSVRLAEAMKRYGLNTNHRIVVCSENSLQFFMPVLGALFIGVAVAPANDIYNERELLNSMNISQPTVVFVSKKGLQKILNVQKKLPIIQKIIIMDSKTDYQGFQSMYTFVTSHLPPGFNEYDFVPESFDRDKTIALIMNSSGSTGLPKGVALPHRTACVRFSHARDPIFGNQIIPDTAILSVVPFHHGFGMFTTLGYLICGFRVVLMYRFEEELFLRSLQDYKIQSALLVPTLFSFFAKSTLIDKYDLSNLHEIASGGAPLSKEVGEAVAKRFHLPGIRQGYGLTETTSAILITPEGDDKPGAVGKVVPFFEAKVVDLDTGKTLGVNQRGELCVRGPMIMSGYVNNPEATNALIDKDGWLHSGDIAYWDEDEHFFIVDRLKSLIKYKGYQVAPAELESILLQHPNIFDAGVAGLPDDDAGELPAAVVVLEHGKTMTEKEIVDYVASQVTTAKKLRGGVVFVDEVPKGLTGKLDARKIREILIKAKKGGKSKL
The depositor's hits bear a star; nt = no result given. A selection: hits, their analogues and other compounds. The true share with any hit is near 2%.

SMILES	STAT3 act-1	HSP90 refold inh	STAT1 inh-1	STAT3 blocker	STAT3 act-2	NFkB act 2	STAT1 act STAT3c	others
FC(F)(F)c1ccc2c(c1)NP(=S)(N1CCOCC1)c1nccn1-2 (centres undefined)	102	-1	-3	4	nt	nt	nt
CC1=NN(c2ccccc2)C(=O)C1/C=C1\C(=O)NC(=O)N(c2cc(C)cc(C)c2)C1=O (centres undefined)	159*	7	0	-68	142*	105	103
COc1ccc(/C=C2/C(=O)NC(=O)N(c3ccc(C)c(C)c3)C2=O)cc1CN1C(=O)c2ccccc2C1=O	87	-6	8	18	nt	nt	nt
Cc1ccc(-n2c(O)c(C=NCc3ccco3)c(=O)[nH]c2=S)cc1C	nt	-1	nt	nt	nt	nt	nt
OCC[n+]1c2ccccc2nc2ccc(N3CCOCC3)cc21	nt	22*	nt	nt	nt	nt	nt	HSP90 inh confirm=30*;FLuc counter=18*
c1ccc(C2OCCN3CCCCC23)cc1 (centres undefined)	102	1	-8	-4	nt	nt	nt
O=c1[nH]c2c(c(=O)n1C1CCCCC1)CCC2	104	28*	2	-1	nt	nt	nt	HSP90 inh confirm=-4;FLuc counter=-11
CN(CCOc1ccc(C=C2C(=O)NC(=O)NC2=O)cc1)c1ccccn1	89	2	2	15	nt	nt	nt
COc1ccc(OCCOc2cccc(C=C3C(=O)NC(=O)NC3=O)c2)cc1	nt	25*	nt	nt	nt	nt	nt	HSP90 inh confirm=45*;FLuc counter=30*
CC(C)n1c(=O)c(C=Nc2cccc([N+](=O)[O-])c2)c(O)n(CCc2ccccc2)c1=O	137*	5	4	-47	139*	103	104
C=CCn1c(O)c(C(C)=NCC2CCCO2)c(=O)[nH]c1=O (centres undefined)	nt	1	nt	nt	nt	nt	nt
C[C@H]1C[C@@H](C)C(=O)[C@@H]([C@H](O)CC2CC(=O)NC(=O)C2)C1	nt	3	84*	nt	nt	nt	nt	STAT1 inh-2=41*;NFkB inh=76*;STAT3 inh 2=91*
CCCCn1c(=O)c(C(=O)Nc2ccsc2C(=O)OC)c(O)c2ccccc21	145*	1	6	-54	165*	112	112
CC1=NN(c2ccccc2)C(=O)/C1=C/c1c(O)[nH]c(=O)[nH]c1=O	143*	3	-4	-47	135*	105	104
O=C1N(CN2CCOCC2)c2ccccc2C1(O)c1c[nH]c2ccccc12 (centres undefined)	136*	2	-2	-40	121	100	98
CC1=NN(c2ccccc2)C(=O)C1/C=C1\C(=O)NC(=O)N(c2ccc(C)c(C)c2)C1=O (centres undefined)	162*	14	2	-74	130	99	99
